Source: ChEMBL document CHEMBL1149473, “Anti-AIDS agents 69. Moronic acid and other triterpene derivatives as novel potent anti-HIV agents” (J Med Chem, 2006)
Active and inactive are the calls of the source. The rule behind the calls is not given here.

Legend:
[1] = Therapeutic index, IC50 for H9/EC50 for HIV 3B; format: cell-based; conditions: human, H9 cells; read-out: Ratio IC50/EC50
Summary of the method: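 Therapeutic index is IC50 divided by EC50. IC50 is the XTT toxicity in mock-infected H9 cells. EC50 is the 50% suppression of p24 in HIV-1 IIIB-infected H9 cells at day 6.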

H9 [2] = assay: Antiviral activity against HIV1 3B in H9 lymphocytes; format: functional, cell-based; conditions: for EC50: Homo sapiens
Summary of the method: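 HIV-1 IIIB isolate (125 TCID50) added to H9 cells at 3 × 10⁵ cells/mL in RPMI 1640 with 10% fetal calf serum and L-glutamine, 37 °C, 5% CO2. Media replaced on days 1 and 4 postinfection. Supernatant p24 antigen capture on day 6. EC50 = concentration suppressing replication by 50%. AZT run as positive control each experiment.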

MT4 [3] = assay: Antiviral activity against HIV1 NL4-3 in MT4 cells; format: functional, cell-based; conditions: for EC50: Homo sapiens, NL4-3, MT4
Summary of the method: (§1)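 MT4 cells were infected with HIV-1 at MOI 0.01 using the strain named in the line. NL4-3 is a T-cell adapted X4 wild-type virus. PI-R is M46I/L63P/V82T/I84V, resistant to multiple protease inhibitors. Supernatants were collected on day 4 postinfection for p24 ELISA. EC50 = concentration inhibiting replication by 50%.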

H9 [4] = assay: Cytotoxicity against human H9 lymphocytes; format: functional, cell-based
Summary of the method: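 Mock-infected H9 cells were treated in parallel with the antiviral plates under identical conditions, without virus, and were read by XTT on day 6. IC50 = concentration toxic to 50% of mock-infected cells.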

MT4 [5] = assay: Cytotoxicity against human MT4 cells; format: functional, cell-based
Summary of the method: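 Cytotoxicity was measured in MT4 cells and given as IC50, the concentration decreasing viable cell number by 50%.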

[6] = Therapeutic index, IC50 for MT-4/EC50 for HIV1 NL4-3; conditions: human, MT-4 cells
MT4 [7] = assay: Cytotoxicity against human MT4 cells at 5 uM; format: functional, cell-based
MT4 [8] = assay: Antiviral activity against HIV1 NL4-3 replication in human MT4 cells; format: functional, cell-based; conditions: NL4-3, MT4; summary of the method: as §1
[9] = Inhibition of membrane fusion between HIV1 NL4-3 envelope gene expressing COS cells and TZM cells; format: functional, cell-based
Summary of the method: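 COS cells were electroporated with pSRHS carrying the HIV-1 NL4-3 envelope genes (2 µg per 10⁶ cells, 950 µF, 150 V) and cultured 1 day. They were then mixed with TZM cells (10⁴ COS : 10 × 10⁴ TZM) with compound at various concentrations, 37 °C, 24 h. Luciferase read-out. EC50 = 50% inhibition of envelope-mediated fusion.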

MT4 [10] = assay: Antiviral activity against HIV1 FHR2 replication in MT4 cells at 5 uM; format: functional, cell-based
[11] = Cytotoxicity against COS-TZM fused cells; format: functional, cell-based
Summary of the method: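 Cytotoxicity was determined as IC50 in a one-day assay, matching the fusion assay duration. The highest concentration tested was 10 µg/mL.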

MT4 [12] = assay: Antiviral activity against HIV1 PI-R replication in human MT4 cells; format: functional, cell-based; summary of the method: as §1
MT4 [13] = assay: Antiviral activity against HIV1 FHR2 replication in MT4 cells; format: functional, cell-based; conditions: Homo sapiens; summary of the method: as §1

| SMILES | selectivity ratio [1] | EC50 (H9 [2]) | Activity (MT4 [3]) | IC50 (H9 [4]) | IC50 (MT4 [5]) | EC50 (MT4 [3]) | selectivity ratio [6] | IC50 (MT4 [7]) | EC50 (MT4 [8]) | EC50 [9] | Activity (MT4 [10]) | IC50 [11] | EC50 (MT4 [12]) | Activity (H9 [2]) | EC50 (MT4 [13]) |
| --- | --- | --- | --- | --- | --- | --- | --- | --- | --- | --- | --- | --- | --- | --- | --- |
| CC1(C)C=C2[C@H]3CC[C@@H]4[C@@]5(C)CC[C@H](OC(=O)C(C)(C)CC(=O)O)C(C)(C)[C@@H]5CC[C@@]4(C)[C@]3(C)CC[C@@]2(C(=O)NCCCCCCCCCCC(=O)O)CC1 | > 3.5 | 9300 nM | inactive | > 32600 nM | – | – | – | – | – | – | – | – | – | – | – |
| CC1(C)CC[C@]2(C(=O)O)CC[C@]3(C)C(=CC[C@@H]4[C@@]5(C)CC[C@H](OC(=O)CC(C)(C)C(=O)O)C(C)(C)[C@@H]5CC[C@]43C)[C@@H]2C1 | > 133 | 320 nM | – | > 42700 nM | 20200 nM | 8300 nM | 2.4 | – | – | – | – | – | – | – | – |
| C=C(C)[C@@H]1CC[C@]2(C(=O)O)CC[C@]3(C)[C@H](CC[C@@H]4[C@@]5(C)CC[C@H](OC(=O)CC(C)(C)C(=O)O)C(C)(C)[C@@H]5CC[C@]43C)[C@@H]12 [BEVIRIMAT] | > 6250 | 7 nM | – | > 42800 nM | – | 96 nM | > 52 | > 5000 nM | 96 nM | > 17100 nM | inactive | > 17100 nM | 430 nM | – | – |
| CC(C)(CC(=O)O)CC(=O)O[C@H]1CC[C@]2(C)[C@H]3CC=C4[C@@H]5CC(C)(C)CC[C@]5(C(=O)O)CC[C@@]4(C)[C@]3(C)CC[C@H]2C1(C)C | – | – | inactive | – | – | – | – | – | – | – | – | – | – | inactive | – |
| C[C@H]1[C@H](C)CC[C@]2(C(=O)O)CC[C@]3(C)C(=CC[C@@H]4[C@@]5(C)CC[C@H](OC(=O)CC(C)(C)CC(=O)O)C(C)(C)[C@@H]5CC[C@]43C)[C@H]12 | 42 | 680 nM | inactive | 28500 nM | – | – | – | – | – | – | – | – | – | – | – |
| C=C(C)[C@@H]1CC[C@]2(C)CC[C@]3(C)[C@H](CC[C@@H]4[C@@]5(C)CC[C@H](OC(=O)CC(C)(C)C(=O)O)C(C)(C)[C@@H]5CC[C@]43C)[C@@H]12 | > 17.2 | 2600 nM | – | > 45100 nM | > 36100 nM | 21600 nM | > 1.7 | – | – | – | – | – | – | – | – |
| C=C(C)[C@@H]1CC[C@]2(C(=O)NCCCCCCCC(=O)N[C@@H](CC(C)C)[C@H](O)CC(=O)O)CC[C@]3(C)[C@H](CC[C@@H]4[C@@]5(C)CC[C@H](O)C(C)(C)[C@@H]5CC[C@]43C)[C@@H]12 | – | – | – | – | – | – | – | – | – | 8.6 nM | – | > 13200 nM | – | – | – |
| CC(C)C[C@H](NC(=O)[C@]12CCC(C)(C)C=C1[C@H]1CC[C@@H]3[C@@]4(C)CC[C@H](OC(=O)CC(C)(C)C(=O)O)C(C)(C)[C@@H]4CC[C@@]3(C)[C@]1(C)CC2)C(=O)O | > 2740 | 15.6 nM | – | > 42700 nM | 22500 nM | 8.5 nM | 2650 | – | 8.5 nM | 3580 nM | – | > 14300 nM | 21 nM | – | 130 nM |
| CC1(C)C=C2[C@H]3CC[C@@H]4[C@@]5(C)CC[C@H](OC(=O)CC(C)(C)C(=O)O)C(C)(C)[C@@H]5CC[C@@]4(C)[C@]3(C)CC[C@@]2(C(=O)NCCCCCCCCCCC(=O)O)CC1 | 3400 | 7 nM | – | 24000 nM | 19500 nM | 110 nM | 177 | – | – | 5210 nM | – | > 13000 nM | – | – | – |
| C=C(C)[C@@H]1CC[C@]2(C(=O)N[C@@H](CC(C)C)C(=O)O)CC[C@]3(C)[C@H](CC[C@@H]4[C@@]5(C)CC[C@H](OC(=O)CC(C)(C)C(=O)O)C(C)(C)[C@@H]5CC[C@]43C)[C@@H]12 | – | – | – | – | 12200 nM | 10 nM | > 1220 | – | 10 nM | – | – | – | 6 nM | – | 50 nM |
| Cc1cn([C@H]2C[C@H](N=[N+]=[N-])[C@@H](CO)O2)c(=O)[nH]c1=O [ZIDOVUDINE] | – | – | – | – | > 37500 nM | – | – | – | 13 nM | – | – | – | 19 nM | – | 19 nM |
| C[C@H]1[C@H](C)CC[C@]2(C(=O)O)CC[C@]3(C)C(=CC[C@@H]4[C@@]5(C)CC[C@H](OC(=O)CC(C)(C)C(=O)O)C(C)(C)[C@@H]5CC[C@]43C)[C@H]12 | 360 | 79 nM | – | 28500 nM | 21000 nM | 8300 nM | 2.5 | – | – | – | – | – | – | – | – |
| C=C(C)[C@@H]1CC[C@]2(C(=O)NCCCCCCCCCCC(=O)O)CC[C@]3(C)[C@H](CC[C@@H]4[C@@]5(C)CC[C@H](OC(=O)CC(C)(C)C(=O)O)C(C)(C)[C@@H]5CC[C@]43C)[C@@H]12 | – | – | – | – | 11000 nM | 7 nM | 1570 | – | – | – | – | – | – | – | – |
| CC(C)C[C@H](NC(=O)[C@@]1(C)CC[C@]2(C)CC[C@]3(C)C(=CC(=O)[C@@H]4[C@@]5(C)CC[C@H](OC(=O)CC(C)(C)C(=O)O)C(C)(C)[C@@H]5CC[C@]43C)[C@@H]2C1)C(=O)O | – | – | inactive | – | – | – | – | – | – | – | – | – | – | inactive | – |
| CC(C)C[C@@H](CO)NC(=O)[C@]12CCC(C)(C)C=C1[C@H]1CC[C@@H]3[C@@]4(C)CC[C@H](OC(=O)CC(C)(C)C(=O)O)C(C)(C)[C@@H]4CC[C@@]3(C)[C@]1(C)CC2 | > 2500 | 17 nM | – | > 42700 nM | 23500 nM | 45 nM | 522 | – | 45 nM | 5850 nM | – | > 14600 nM | 88 nM | – | 2780 nM |
| CC(C)(CC(=O)O[C@H]1CC[C@]2(C)[C@H]3C(=O)C=C4[C@@H]5C[C@@](C)(C(=O)O)CC[C@]5(C)CC[C@@]4(C)[C@]3(C)CC[C@H]2C1(C)C)C(=O)O | – | – | inactive | – | – | – | – | – | – | – | – | – | – | inactive | – |
